Data on 10 molecules can be found in ChEMBL document CHEMBL2093137, “WHO-TDR NTD Screening”.

The IC50 is the point on the concentration scale where inhibition reaches its midpoint. As usually defined, the % Inhibition is the share of the control response that was lost under treatment.

Converted amounts (≈) assume the structure as drawn.

Data set [1] has as its system Trypanosoma cruzi. Kind of data set: WHO-TDR: Chagas disease. Format: functional, organism-based, Homo sapiens. To be noted: MRC5. Put shortly:
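Following previously published standard procedures, with a reference drug as positive control, a whole-organism assay was run on Trypanosoma cruzi Tulahuen CL2 beta-galactosidase strain amastigotes inside MRC-5SV2 human lung fibroblast host cells. The 10,000 compounds tested formed a diverse Life Chemicals library filtered for drug-likeness and reactive groups. Results are expressed as IC50 for antiparasitic potency.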

Data set [2] has as its system Brugia malayi. Kind of data set: WHO-TDR: Lymphatic Filariasis. Type of data set: functional. Details: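 tested at 10 µM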. The method in brief: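 Whole-organism screen of a 10,000-compound diverse library from Life Chemicals, filtered for drug-likeness and reactive groups, against Brugia malayi microfilariae. The assay followed previously published standard procedures, with reference drugs as positive controls. Activity is reported as percent inhibition and as IC50.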

Data set [3] relates to Onchocerca ochengi. The experiment in a line: WHO-TDR: Onchocerciasis. Format: functional. Details: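 at 12.5 µM on microfilariae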. The method in brief:
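Whole-organism screen of a 10,000-compound diverse library from Life Chemicals, filtered for drug-likeness and reactive groups, against microfilariae of Onchocerca ochengi or Onchocerca lienalis, used as animal-pathogen stand-ins for the human parasite. The assay followed previously published standard procedures, with reference drugs as positive controls. Activity is reported as percent inhibition and as IC50.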

Data set [4] in a line: WHO-TDR: Cytotoxicity. Type of data set: toxicity, cell-based. The conditions noted are these: human, MRC5 cells.
The test system of data set [5] is Trypanosoma brucei brucei. The experiment in a line: WHO-TDR: Human African Trypanosomiasis (HAT). Format: functional, organism-based. The conditions noted are these: Squib-427. Put shortly:
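Following previously published standard procedures, with reference drugs as positive controls, a whole-organism assay was run against bloodstream-form Trypanosoma brucei, Squib 427 strain. The compounds, 10,000 in all, came from a diverse Life Chemicals library filtered for drug-likeness and reactive groups. Reported values are IC50 for antiparasitic potency.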

The test system of data set [6] is Schistosoma mansoni. Kind of data set: WHO-TDR: Schistosomiasis. Format: functional. Details: concentration or dose not given beside the values. Put shortly: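 Whole-organism screen of a 10,000-compound diverse library from Life Chemicals, filtered for drug-likeness and reactive groups, against larval and/or adult worms of Schistosoma mansoni Puerto Rican strain. The assay followed previously published standard procedures, with a reference drug as positive control. Activity is reported as percent inhibition and as IC50.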

Data set [7] concerns Leishmania infantum. The experiment in a line: WHO-TDR: Leishmaniasis. Format: functional, organism-based, Mus musculus. To be noted: Macrophage. The method in brief:
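IC50 values describe antiparasitic potency in this whole-organism screen. Leishmania infantum MHOM/MA(BE)/67 amastigotes were tested inside murine peritoneal macrophages against a 10,000-compound diverse Life Chemicals library. A reference drug served as positive control.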

Data set [8] deals with Plasmodium falciparum K1. The experiment in a line: WHO-TDR: Malaria. Type of data set: functional, organism-based, Homo sapiens. To be noted: Erythrocyte. Put shortly: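 Life Chemicals supplied the diverse library of 10,000 compounds, which had been filtered for drug-likeness and reactive groups. Each was screened against the K1 strain of Plasmodium falciparum at its intra-erythrocytic stage in human red blood cells, using previously published standard procedures and a reference drug as positive control. The table reports IC50 for antiplasmodial potency.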

Take `O=C(Nc1ccc2c(c1)N(C(=O)C1CCCO1)CC2)c1ccco1` (stereo not given): the IC50 in data set [1] is greater than 9.79 µg/mL; in data set [4], greater than 9.79 µg/mL; in data set [5], greater than 9.79 µg/mL; in data set [7], 0.317 µg/mL (≈ 0.971 µM); in data set [8] it was greater than 9.79 µg/mL. For the same molecule, the “% Inhibition” value in data set [2], in data set [3] and in data set [6] was 0% each time.
On to `O=C(CN1CCN(c2nccn2-c2cccc(Cl)c2)CC1)N1CCc2ccccc21`, for which the IC50 in data set [1] was found to be 5.05 µg/mL (≈ 12 µM); in data set [4], 14.2 µg/mL (≈ 33.6 µM); in data set [5], 4.69 µg/mL (≈ 11.1 µM); in data set [7], 0.481 µg/mL (≈ 1.14 µM); in data set [8], 7.54 µg/mL (≈ 17.9 µM). The “% Inhibition” value in data set [2] amounted to 0%; in data set [3], 75%; in data set [6], 0%.
With `COc1ccc(-c2cccc(NC(=O)Nc3ccc(C)cc3)c2)nn1`, the IC50 was 7.36 µg/mL (≈ 22 µM) in data set [1]; greater than 10 µg/mL in data set [4]; greater than 10 µg/mL in data set [5]; greater than 10 µg/mL in data set [7]; greater than 10 µg/mL in data set [8]. For the same molecule, the “% Inhibition” value amounted to 0% in data set [2], 100% in data set [3] and 58.3% in data set [6].
As to `CCc1ccc(S(=O)(=O)N2CCN(c3ccc(Nc4ccccn4)nn3)CC2)cc1`, the 50% inhibitory concentration (IC50) in data set [1] is greater than 12.7 µg/mL; in data set [4], greater than 12.7 µg/mL; in data set [5], greater than 12.7 µg/mL; in data set [7], 0.412 µg/mL (≈ 0.97 µM); in data set [8], 2.8 µg/mL (≈ 6.6 µM). For the same molecule, the “% Inhibition” value in data set [2], in data set [3] and in data set [6] was 0% each time.
As to `O=C(c1ccc2c(c1)OCO2)C1C(=O)N(c2ccccc2)N=C1c1ccccc1` (stereo not given), the IC50 in data set [1] was greater than 11.5 µg/mL; in data set [4], 6.6 µg/mL (≈ 17.2 µM); in data set [5] it was 3.32 µg/mL (≈ 8.63 µM); in data set [7], greater than 11.5 µg/mL; in data set [8] it was greater than 11.5 µg/mL. The “% Inhibition” value was 0% in data set [2], 100% in data set [3] and 0% in data set [6].
For `O=C(CCCn1nc(-c2ccccc2)ccc1=O)N1CCN(c2ccccc2F)CC1`, the IC50 in data set [1] is 3.81 µg/mL (≈ 9.07 µM); in data set [4] it was greater than 12.6 µg/mL; in data set [5] it was 4.04 µg/mL (≈ 9.6 µM); in data set [7], greater than 12.6 µg/mL; in data set [8], greater than 12.6 µg/mL. Besides, the “% Inhibition” value in data set [2] is 0%; in data set [3] it was 100%; in data set [6], 25%.
Turning to `CCSc1nc(-c2ccccc2)c(NC(C)=O)s1`, the IC50 is greater than 8.35 µg/mL in data set [1]; greater than 8.35 µg/mL in data set [4]; greater than 8.35 µg/mL in data set [5]; 0.27 µg/mL (≈ 0.97 µM) in data set [7]; greater than 8.35 µg/mL in data set [8]. The “% Inhibition” value in data set [2], in data set [3] and in data set [6] was 0% in each case.
Consider `CSc1cccc(C(=O)N(Cc2cccnc2)c2nc3ccc(S(C)(=O)=O)cc3s2)c1`, for which the IC50 in data set [1] was 0.383 µg/mL (≈ 0.816 µM); in data set [4], greater than 14.1 µg/mL; in data set [5], greater than 14.1 µg/mL; in data set [7], greater than 14.1 µg/mL; in data set [8], 8.28 µg/mL (≈ 17.6 µM). The “% Inhibition” value in data set [2], in data set [3] and in data set [6] was 0% throughout.
For `Cc1ccc(-n2ccnc2N2CCN(C(=O)/C=C\c3ccccc3)CC2)cc1`, the IC50 in data set [1] was 3.88 µg/mL (≈ 10.4 µM); in data set [4], greater than 12.3 µg/mL; in data set [5] it was 4.07 µg/mL (≈ 10.9 µM); in data set [7] it was greater than 12.3 µg/mL; in data set [8], 6.82 µg/mL (≈ 18.3 µM). Besides, the “% Inhibition” value in data set [2] is 0%; in data set [3], 100%; in data set [6], 25%.
For the molecule `O=C(c1ccc(F)c(F)c1)N1CCN(c2nccn2-c2cccc(Cl)c2)CC1`, the IC50 in data set [1] is 11.4 µg/mL (≈ 28.2 µM); in data set [4], greater than 13.2 µg/mL; in data set [5], 3.83 µg/mL (≈ 9.51 µM); in data set [7], 4.27 µg/mL (≈ 10.6 µM); in data set [8], greater than 13.2 µg/mL. The entries for the “% Inhibition” value in data set [2], in data set [3] and in data set [6] were 0%, 100% and 0%, respectively.
